ChEMBL document CHEMBL1833832, “The discovery of long-acting saligenin β₂ adrenergic receptor agonists incorporating a urea group” (Bioorg Med Chem, 2011)

Key:
[1] = target: Beta-2 adrenergic receptor (Homo sapiens, UniProt P07550); assay: Agonist activity at human beta2 receptor expressed in CHO cells assessed as cAMP accumulation; assay type: functional, cell-based
[2] = target: Beta-1 adrenergic receptor (Homo sapiens, UniProt P08588); assay: Agonist activity at human beta1 receptor expressed in CHO cells assessed as cAMP accumulation; assay type: functional, cell-based
[3] = target: Beta-3 adrenergic receptor (Homo sapiens, UniProt P13945); assay: Agonist activity at human beta3 receptor expressed in CHO cells assessed as cAMP accumulation; assay type: functional, cell-based
Liver microsomes = assay: Metabolic stability in human liver microsomes assessed as compound turn over ratio relative to verapamil; assay type: ADME, Microsome
[4] = target: Beta-2 adrenergic receptor (Cavia porcellus, UniProt Q8K4Z4); assay: Agonist activity at beta2 adrenergic receptor in guinea pig tracheal strip assessed as inhibition of electrically-induced bronchocontractile response; assay type: functional, tissue-based, Trachea
Cavia porcellus [5] = organism: Cavia porcellus; assay: Bronchodilatory activity against electrically-stimulated contraction in guinea pig trachea assessed as onset time for bronchorelaxation activity; assay type: functional
Method in brief: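 Isolated guinea pig trachea strips were superfused and contracted electrically. Agonist was perfused until maximal relaxation was reached. Onset was taken as the time for an EC50 concentration to reach 50% of maximal relaxant effect. Minimum n = 2.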

[6] = Lipophilicity, log D of the compound at pH 6.4; assay type: physicochemical; details: buffer
[7] = AUC in Han Wistar rat at 2 mg/kg, po; assay type: ADME, organism-based; design: dose 2 mg/kg, route oral; details: plasma
Method in brief: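 Oral absorption in rat was measured as AUC using a deconjugated HPV model.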

Rattus norvegicus = assay: Liver blood flow in Han Wistar rat at 0.25 mg/kg, iv; assay type: ADME, organism-based; design: dose 0.25 mg/kg, route intravenous; details: in vivo
Cavia porcellus [8] = organism: Cavia porcellus; assay: Bronchodilatory activity against histamine-induced bronchospasm in the guinea pig; assay type: functional
Method in brief: (§1)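 In vivo guinea pig model with histamine-induced bronchospasm, measured in a plethysmograph chamber. Compound was given as a nebulised solution in dimethyl acetamide-saline vehicle. Potency is expressed as the EC90 nebuliser concentration.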

Cavia porcellus [9] = assay: Bronchodilatory activity against histamine-induced bronchospasm in guinea pig assessed as time taken for 50% recovery of bronchospasm at EC90 administered via nebulizer; assay type: functional; method in brief: as §1
Cavia porcellus [10] = assay: Bronchodilatory activity against histamine-induced bronchospasm in guinea pig assessed as time taken for 50% recovery of bronchospasm at 10 times EC90 administered via nebulizer; assay type: functional; method in brief: as §1
[11] = Plasma clearance in Han Wistar rat at 0.25 mg/kg, iv; assay type: ADME, organism-based; design: dose 0.25 mg/kg, route intravenous
Method in brief: (§2)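 Pharmacokinetics were run in male Han Wistar rat and Beagle dog, dosed intravenously and orally. Plasma clearance, steady-state volume of distribution, half-life and oral bioavailability were derived from the plasma profiles. Rat plasma samples were deconjugated before analysis.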

[12] = Volume of distribution at steady state in Han Wistar rat at 0.25 mg/kg, iv; assay type: ADME, organism-based; design: dose 0.25 mg/kg, route intravenous; details: in vivo, read-out: Vdss; method in brief: as §2
[13] = Half life in Han Wistar rat at 0.25 mg/kg, iv; assay type: ADME, organism-based; design: dose 0.25 mg/kg, route intravenous; details: in vivo; method in brief: as §2
[14] = Oral bioavailability in Han Wistar rat at 2 mg/kg; assay type: ADME, organism-based; details: in vivo; method in brief: as §2
[15] = Half life in Beagle dog at 0.05 mg/kg, iv; details: in vivo
[16] = Oral bioavailability in Beagle dog at 0.25 mg/kg; details: in vivo
Canis familiaris = assay: Liver blood flow in Beagle dog at 0.05 mg/kg, iv; details: in vivo
[17] = Plasma clearance in Beagle dog at 0.05 mg/kg, iv
[18] = Volume of distribution at steady state in Beagle dog at 0.05 mg/kg, iv; details: in vivo, read-out: Vdss
[19] = Oral bioavailability in dog; assay type: ADME, organism-based, Canis lupus familiaris; details: in vivo; method in brief: as §2

Sequence of Beta-2 adrenergic receptor (Cavia porcellus, UniProt Q8K4Z4) (Q8K4Z4 whole entry): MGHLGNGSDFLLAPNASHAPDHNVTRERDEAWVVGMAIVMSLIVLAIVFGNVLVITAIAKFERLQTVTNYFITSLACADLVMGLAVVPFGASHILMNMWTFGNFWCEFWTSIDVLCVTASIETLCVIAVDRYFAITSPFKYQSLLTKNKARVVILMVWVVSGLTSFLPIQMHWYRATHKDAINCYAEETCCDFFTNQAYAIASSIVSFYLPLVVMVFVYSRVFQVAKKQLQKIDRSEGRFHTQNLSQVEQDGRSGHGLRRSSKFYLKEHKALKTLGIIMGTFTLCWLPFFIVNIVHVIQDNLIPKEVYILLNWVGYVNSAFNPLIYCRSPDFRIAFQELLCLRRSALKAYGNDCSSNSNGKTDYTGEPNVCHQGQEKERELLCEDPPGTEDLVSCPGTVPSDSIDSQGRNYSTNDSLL
Sequence of Beta-1 adrenergic receptor (P08588 whole entry): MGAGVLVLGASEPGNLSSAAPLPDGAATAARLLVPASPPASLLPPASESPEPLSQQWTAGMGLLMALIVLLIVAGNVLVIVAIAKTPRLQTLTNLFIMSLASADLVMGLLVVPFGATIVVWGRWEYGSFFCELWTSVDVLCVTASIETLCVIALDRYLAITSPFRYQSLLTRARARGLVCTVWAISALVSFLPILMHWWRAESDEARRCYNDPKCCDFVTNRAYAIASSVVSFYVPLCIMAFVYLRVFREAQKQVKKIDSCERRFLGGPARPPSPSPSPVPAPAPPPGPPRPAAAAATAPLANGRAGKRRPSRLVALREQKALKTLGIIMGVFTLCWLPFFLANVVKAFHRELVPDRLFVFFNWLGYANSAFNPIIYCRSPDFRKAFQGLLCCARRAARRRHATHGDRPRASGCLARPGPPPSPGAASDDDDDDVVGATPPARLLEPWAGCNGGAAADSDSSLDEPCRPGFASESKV
Sequence of Beta-3 adrenergic receptor (P13945 whole entry): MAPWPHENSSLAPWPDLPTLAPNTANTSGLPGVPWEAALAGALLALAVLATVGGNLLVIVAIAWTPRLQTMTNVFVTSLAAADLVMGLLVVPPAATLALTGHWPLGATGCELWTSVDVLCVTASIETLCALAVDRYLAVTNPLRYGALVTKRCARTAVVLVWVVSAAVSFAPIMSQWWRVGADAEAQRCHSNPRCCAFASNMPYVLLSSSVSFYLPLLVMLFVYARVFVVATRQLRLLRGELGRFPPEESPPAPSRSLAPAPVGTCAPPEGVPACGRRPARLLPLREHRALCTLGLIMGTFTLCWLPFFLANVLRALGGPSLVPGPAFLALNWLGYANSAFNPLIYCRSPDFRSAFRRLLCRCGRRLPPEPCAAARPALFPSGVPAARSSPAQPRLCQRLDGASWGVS
Sequence of Beta-2 adrenergic receptor (Homo sapiens, UniProt P07550) (P07550 whole entry): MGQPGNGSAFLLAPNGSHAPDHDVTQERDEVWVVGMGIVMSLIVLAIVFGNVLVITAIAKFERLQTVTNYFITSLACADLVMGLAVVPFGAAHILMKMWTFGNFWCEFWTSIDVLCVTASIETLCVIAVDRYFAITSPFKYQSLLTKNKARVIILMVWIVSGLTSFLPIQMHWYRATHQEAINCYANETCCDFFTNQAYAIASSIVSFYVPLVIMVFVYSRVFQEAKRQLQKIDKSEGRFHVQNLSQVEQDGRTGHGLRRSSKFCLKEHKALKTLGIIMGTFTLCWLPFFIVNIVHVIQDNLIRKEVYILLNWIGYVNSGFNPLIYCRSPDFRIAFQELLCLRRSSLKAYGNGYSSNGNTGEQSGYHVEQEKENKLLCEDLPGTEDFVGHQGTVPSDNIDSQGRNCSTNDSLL

With `CC(=O)O.NC(=O)Nc1cccc(CCCCOCCCCCCNC[C@H](O)c2ccc(O)c(CO)c2)c1` the EC50 [1] was 0.794 nM, the EC50 [2] was 63.1 nM and the EC50 [3] was 7.94 nM. The “fold change (FC)” value (Liver microsomes) was 0.97, the EC50 [4] was 2.51 nM and the Time (Cavia porcellus [5]) was 13.5 min. The logD [6] was -0.28.
For `CC(=O)O.CCNC(=O)Nc1cccc(CCCCOCCCCCCNC[C@H](O)c2ccc(O)c(CO)c2)c1`, the EC50 [1] was 1 nM, the EC50 [2] was 31.6 nM and the EC50 [3] was 158 nM. For the same compound, the “fold change (FC)” value (Liver microsomes) was 0.81, the EC50 [4] was 1.26 nM and the Time (Cavia porcellus [5]) was 15 min. For the same compound, the logD [6] was 0.5.
Work on `CC(=O)O.O=C(Nc1cccc(CCCCOCCCCCCNC[C@H](O)c2ccc(O)c(CO)c2)c1)NC1CCCCC1` yielded an EC50 [1] of 1 nM, an EC50 [2] of 7.94 nM and an EC50 [3] of 2.51 nM. The “fold change (FC)” value (Liver microsomes) was 2.18.
`CC(=O)O.CCNC(=O)Nc1ccc(CCCCOCCCCCCNC[C@H](O)c2ccc(O)c(CO)c2)cc1` gave an EC50 [1] of 0.501 nM, an EC50 [2] of 31.6 nM and an EC50 [3] of 12.6 nM. For the same compound, the “fold change (FC)” value (Liver microsomes) was 1.37.
`CC(=O)O.NC(=O)NCc1cccc(CCCCOCCCCCCNC[C@H](O)c2ccc(O)c(CO)c2)c1` gave an EC50 [1] of 0.501 nM, an EC50 [2] of 7.94 nM and an EC50 [3] of 15.8 nM. For the same compound, the “fold change (FC)” value (Liver microsomes) was 1.64.
`CC(=O)O.CCNC(=O)NCc1cccc(CCCCOCCCCCCNC[C@H](O)c2ccc(O)c(CO)c2)c1` showed an EC50 [1] of 0.631 nM, an EC50 [2] of 31.6 nM and an EC50 [3] of 31.6 nM. The “fold change (FC)” value (Liver microsomes) was 0.72.
Work on `NC(=O)CNC(=O)Nc1cccc(CCCCOCCCCCCNC[C@H](O)c2ccc(O)c(CO)c2)c1.O=CO` yielded an EC50 [1] of 0.251 nM, an EC50 [2] of 31.6 nM and an EC50 [3] of 100 nM. It also gave an EC50 [4] of 0.251 nM, a Time (Cavia porcellus [5]) of 9 min and a logD [6] of -0.78.
`O=C(CNC(=O)Nc1cccc(CCCCOCCCCCCNC[C@H](O)c2ccc(O)c(CO)c2)c1)NC1CCCC1` showed an EC50 [1] of 0.316 nM, an EC50 [2] of 10 nM and an EC50 [3] of 12.6 nM.
`CC(=O)O.NC(=O)Nc1cc(CCCCOCCCCCCNC[C@H](O)c2ccc(O)c(CO)c2)cc(C(F)(F)F)c1` gave an EC50 [1] of 1 nM, an EC50 [2] of 50.1 nM and an EC50 [3] of 25.1 nM. The “fold change (FC)” value (Liver microsomes) was 1.34.
Compound `CC(=O)O.Cc1cc(CCCCOCCCCCCNC[C@H](O)c2ccc(O)c(CO)c2)cc(NC(N)=O)c1` has an AUC [7] of 80.2 ng·h/mL, a QH (Rattus norvegicus) of 100% and an EC90 (Cavia porcellus [8]) of 10000 nM. It also gave a Time (Cavia porcellus [9]) of 7 h, a Time (Cavia porcellus [10]) of 18 h and an EC50 [1] of 0.158 nM. For the same compound, the EC50 [2] was 39.8 nM, the EC50 [3] was 39.8 nM and the “fold change (FC)” value (Liver microsomes) was 1.17. The EC50 [4] was 1.58 nM, the Time (Cavia porcellus [5]) was 10 min and the logD [6] was 0.2. For the same compound, the clearance [11] was 83 mL/min/kg, the Vd [12] was 2 L/kg and the half-life [13] was 54 min. For the same compound, the bioavailability [14] was less than 5%, the half-life [15] was 60 min and the bioavailability [16] was 6%. For the same compound, the QH (Canis familiaris) was less than 67%, the clearance [17] was 6 mL/min/kg and the Vd [18] was 0.55 L/kg.
`OCc1cc(C(O)CNCCCCCCOCCCCc2ccccc2)ccc1O` (configuration not stated) [SALMETEROL] gave a bioavailability [19] of 66%, a Time (Cavia porcellus [9]) of 8 h and a logD [6] of 1.06.
